In ChEMBL document CHEMBL5724801, “EUbOPEN Chemogenomics Library - Multiplex” (2024):
Where “and” joins values, the source holds several entries; their conditions need not be identical. Identical values can stand only once.

Tested on: U2OS
Test: Multiplex assay against U2OS
Assay type: toxicity, cell-based
Settings: human
Method in brief: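 With compound added, live cells were imaged on a CQ1 microscope at 37°C and 5% CO2; staining with Hoechst33342, BioTracker Green Microtubule Cytoskeleton Dye, MitoTracker Red and Annexin V Alexa Fluor 680 had been done at seeding. The CellPathfinder machine-learning gating scheme split cells into Hoechst high-intensity objects or normal cells, normal cells into healthy, pyknosed or fragmented nuclei, and pyknosed cells into mitotic or apoptotic. The tubulin, mitochondrial-mass and membrane-permeability phenotypes are per cents of healthy-nucleus cells.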

[1] = 12 h, 1 µM, compound concentration 1 uM
[2] = 12 h, 10 µM, compound concentration 10 uM
[3] = 24 h, 1 µM, compound concentration 1 uM
[4] = 24 h, 10 µM, compound concentration 10 uM
[5] = 48 h, 1 µM, compound concentration 1 uM
[6] = 48 h, 10 µM, compound concentration 10 uM

Cc1noc(-c2ccc(-c3ccc(CC(=O)O)cc3)cc2)c1NC(=O)O[C@H](C)c1ccccc1Cl
Population Apoptotic (%) [1]: 95% and 85%
Population Fragmented Nuclei (%) [1]: 21% and 19%
Population Healthy Nuclei (%) [1]: 69% and 74%
Population Hoechst High Intensity Objects (%) [1]: 4% and 0%
Population Membrane Permeable-Phenotype (%) [1]: 7% and 2%
Population Mitochondria Different-Phenotype (%) [1]: 5% and 2%
Population Mitotic Cells (%) [1]: 5% and 14%
Population Normal (%) [1]: 95% and 99%
Population Pyknosed Nuclei (%) [1]: 9% and 7%
Population Tubulin-Different-Phenotype (%) [1]: 4%
Total Cell Count [1]: 231 and 101
Population Apoptotic (%) [2]: 78% and 71%
Population Fragmented Nuclei (%) [2]: 29% and 11%
Population Healthy Nuclei (%) [2]: 61% and 83%
Population Hoechst High Intensity Objects (%) [2]: 2%
Population Membrane Permeable-Phenotype (%) [2]: 11% and 6%
Population Mitochondria Different-Phenotype (%) [2]: 4% and 2%
Population Mitotic Cells (%) [2]: 21% and 28%
Population Normal (%) [2]: 97%
Population Pyknosed Nuclei (%) [2]: 9% and 5%
Population Tubulin-Different-Phenotype (%) [2]: 6%
Total Cell Count [2]: 242 and 138
Population Apoptotic (%) [3]: 96% and 77%
Population Fragmented Nuclei (%) [3]: 19% and 15%
Population Healthy Nuclei (%) [3]: 70% and 77%
Population Hoechst High Intensity Objects (%) [3]: 2% and 0%
Population Membrane Permeable-Phenotype (%) [3]: 5% and 4%
Population Mitochondria Different-Phenotype (%) [3]: 4% and 3%
Population Normal (%) [3]: 97% and 99%
Population Pyknosed Nuclei (%) [3]: 9% and 7%
Population Tubulin-Different-Phenotype (%) [3]: 3% and 6%
Total Cell Count [3]: 277 and 125
Population Apoptotic (%) [4]: 92% and 90%
Population Fragmented Nuclei (%) [4]: 24% and 12%
Population Healthy Nuclei (%) [4]: 65% and 80%
Population Hoechst High Intensity Objects (%) [4]: 1% and 2%
Population Membrane Permeable-Phenotype (%) [4]: 11% and 7%
Population Mitochondria Different-Phenotype (%) [4]: 2%
Population Mitotic Cells (%) [4]: 7% and 9%
Population Normal (%) [4]: 98% and 97%
Population Pyknosed Nuclei (%) [4]: 10% and 7%
Population Tubulin-Different-Phenotype (%) [4]: 5% and 4%
Total Cell Count [4]: 260 and 154
Population Apoptotic (%) [5]: 97% and 86%
Population Fragmented Nuclei (%) [5]: 15% and 18%
Population Healthy Nuclei (%) [5]: 75% and 72%
Population Hoechst High Intensity Objects (%) [5]: 1% and 0%
Population Membrane Permeable-Phenotype (%) [5]: 6%
Population Mitochondria Different-Phenotype (%) [5]: 3% and 4%
Population Normal (%) [5]: 98% and 100%
Population Pyknosed Nuclei (%) [5]: 9% and 8%
Population Tubulin-Different-Phenotype (%) [5]: 3% and 4%
Total Cell Count [5]: 408 and 170
Population Apoptotic (%) [6]: 92% and 85%
Population Fragmented Nuclei (%) [6]: 19% and 9%
Population Healthy Nuclei (%) [6]: 72% and 78%
Population Hoechst High Intensity Objects (%) [6]: 3% and 4%
Population Membrane Permeable-Phenotype (%) [6]: 7% and 6%
Population Mitochondria Different-Phenotype (%) [6]: 3% and 2%
Population Mitotic Cells (%) [6]: 7% and 14%
Population Normal (%) [6]: 96% and 95%
Population Pyknosed Nuclei (%) [6]: 8% and 11%
Population Tubulin-Different-Phenotype (%) [6]: 5% and 4%
Total Cell Count [6]: 344 and 241

C[C@@H]1CC(=O)Nc2cccc(-c3ccc4c(c3)c(-c3cnn(C)c3)nn4C)c2N1
Population Apoptotic (%) [1]: 92% and 88%
Population Fragmented Nuclei (%) [1]: 20% and 16%
Population Healthy Nuclei (%) [1]: 73% and 75%
Population Hoechst High Intensity Objects (%) [1]: 1%
Population Membrane Permeable-Phenotype (%) [1]: 7% and 5%
Population Mitochondria Different-Phenotype (%) [1]: 4% and 2%
Population Mitotic Cells (%) [1]: 7% and 11%
Population Normal (%) [1]: 98%
Population Pyknosed Nuclei (%) [1]: 6% and 7%
Population Tubulin-Different-Phenotype (%) [1]: 6% and 2%
Total Cell Count [1]: 233 and 116
Population Apoptotic (%) [2]: 86% and 33%
Population Fragmented Nuclei (%) [2]: 29% and 21%
Population Healthy Nuclei (%) [2]: 58% and 74%
Population Hoechst High Intensity Objects (%) [2]: 2% and 1%
Population Membrane Permeable-Phenotype (%) [2]: 11% and 7%
Population Mitochondria Different-Phenotype (%) [2]: 11% and 7%
Population Normal (%) [2]: 97% and 98%
Population Pyknosed Nuclei (%) [2]: 12% and 4%
Population Tubulin-Different-Phenotype (%) [2]: 8%
Population Apoptotic (%) [3]: 95% and 100%
Population Fragmented Nuclei (%) [3]: 20% and 22%
Population Healthy Nuclei (%) [3]: 71% and 74%
Population Hoechst High Intensity Objects (%) [3]: 2% and 1%
Population Membrane Permeable-Phenotype (%) [3]: 5% and 1%
Population Mitochondria Different-Phenotype (%) [3]: 2% and 1%
Population Mitotic Cells (%) [3]: 4% and 0%
Population Normal (%) [3]: 97% and 98%
Population Pyknosed Nuclei (%) [3]: 7% and 4%
Population Tubulin-Different-Phenotype (%) [3]: 2% and 0%
Total Cell Count [3]: 294 and 152
Population Apoptotic (%) [4]: 90% and 83%
Population Fragmented Nuclei (%) [4]: 24% and 15%
Population Healthy Nuclei (%) [4]: 63% and 78%
Population Hoechst High Intensity Objects (%) [4]: 4% and 1%
Population Membrane Permeable-Phenotype (%) [4]: 7% and 6%
Population Mitochondria Different-Phenotype (%) [4]: 6% and 1%
Population Mitotic Cells (%) [4]: 10% and 16%
Population Normal (%) [4]: 95% and 98%
Population Pyknosed Nuclei (%) [4]: 11% and 6%
Population Tubulin-Different-Phenotype (%) [4]: 3% and 4%
Total Cell Count [4]: 266 and 97
Population Apoptotic (%) [5]: 100%
Population Fragmented Nuclei (%) [5]: 19% and 13%
Population Healthy Nuclei (%) [5]: 73% and 77%
Population Hoechst High Intensity Objects (%) [5]: 1%
Population Membrane Permeable-Phenotype (%) [5]: 4% and 2%
Population Mitochondria Different-Phenotype (%) [5]: 2%
Population Mitotic Cells (%) [5]: 0%
Population Normal (%) [5]: 98%
Population Pyknosed Nuclei (%) [5]: 6% and 8%
Population Tubulin-Different-Phenotype (%) [5]: 3% and 2%
Total Cell Count [5]: 437 and 224
Population Apoptotic (%) [6]: 100%
Population Fragmented Nuclei (%) [6]: 28% and 23%
Population Healthy Nuclei (%) [6]: 65% and 71%
Population Hoechst High Intensity Objects (%) [6]: 3% and 4%
Population Membrane Permeable-Phenotype (%) [6]: 8% and 3%
Population Mitochondria Different-Phenotype (%) [6]: 3% and 0%
Population Mitotic Cells (%) [6]: 0%
Population Normal (%) [6]: 96% and 95%
Population Pyknosed Nuclei (%) [6]: 5% and 4%
Population Tubulin-Different-Phenotype (%) [6]: 5% and 3%
Total Cell Count [6]: 394 and 149
